Tests used:
Format in all cases: functional
HOP-92 = test: Antitumor activity against human HOP92 cells
In short: (§1)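 Run by the NCI in its in vitro disease-oriented screen of about 60 human tumour cell lines. For each line it reports pGI50 (50% net growth inhibition), pTGI (total growth inhibition) and pLC50 (50% net cell death), each as –log molar concentration. Where an effect was not reached within the tested range, the highest tested concentration was used.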

NCI-H226 = test: Antitumor activity against human NCI-H226 cells; in short: as §1
[1] = Antitumor activity against human NCI-H322 cells; in short: as §1
NCI-H522 = test: Antitumor activity against human NCI-H522 cells; in short: as §1
COLO 205 = test: Antitumor activity against human COLO205 cells; in short: as §1
HT-29 = test: Antitumor activity against human HT29 cells; in short: as §1
KM12 = test: Antitumor activity against human KM12 cells; in short: as §1
SW-620 = test: Antitumor activity against human SW620 cells
In short: (§2)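 NCI 60-cell-line screen. Parameters were GI50 (50% net growth inhibition), TGI and LC50, each reported as –log molar concentration. Where an effect was not reached within the tested range, the highest tested concentration was used in the calculation.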

SF-268 = test: Antitumor activity against human SF268 cells; in short: as §1
SF-295 = test: Antitumor activity against human SF295 cells; in short: as §1
SNB-19 = test: Antitumor activity against human SNB19 cells; in short: as §1
SNB-75 = test: Antitumor activity against human SNB75 cells; conditions: Homo sapiens, SNB-75; in short: as §1
LOX IMVI = test: Antitumor activity against human LOXIMVI cells; in short: as §1
Malme-3M = test: Antitumor activity against human MALME3M cells; in short: as §1
M14 = test: Antitumor activity against human M14 cells; in short: as §1
SK-MEL-2 = test: Antitumor activity against human SKMEL2 cells; in short: as §1
SK-MEL-28 = test: Antitumor activity against human SKMEL28 cells; in short: as §1
UACC-257 = test: Antitumor activity against human UACC257 cells; in short: as §2
UACC-62 = test: Antitumor activity against human UACC62 cells; in short: as §2
IGROV-1 = test: Antitumor activity against human IGROV1 cells; in short: as §1
OVCAR-8 = test: Antitumor activity against human OVCAR8 cells; in short: as §1
A498 = test: Antitumor activity against human A498 cells; in short: as §1
CAKI-1 = test: Antitumor activity against human CAKI1 cells; in short: as §1
RXF 393 = test: Antitumor activity against human RXF393 cells; in short: as §1
NCI-H460 = test: Cell viability against human NCI-H460 cells at 10 uM
CCRF-CEM [2] = test: Antitumor activity against human CCRF-CEM cells; in short: as §1
MOLT-4 = test: Antitumor activity against human MOLT4 cells; in short: as §1
A549 = test: Antitumor activity against human A549 cells; in short: as §1
EKVX = test: Antitumor activity against human EKVX cells; in short: as §1
HOP-62 = test: Antitumor activity against human HOP62 cells; in short: as §1
SN12C = test: Antitumor activity against human SN12C cells; in short: as §1
TK-10 = test: Antitumor activity against human TK10 cells; in short: as §2
PC-3 = test: Antitumor activity against human PC3 cells; in short: as §1
MCF7 [3] = test: Antitumor activity against human MCF7 cells; in short: as §1
[4] = Antitumor activity against human […] cells; in short: as §1
MDA-MB-435 = test: Antitumor activity against human MDA-MB-435 cells; in short: as §1
MCF7 [5] = test: Growth inhibition of human MCF7 cells after 72 hrs by MTT assay; conditions: MCF7, 72 h
In short: (§3)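 Growth inhibition by MTT after 72 h incubation. Resistant sublines: LoVoDoxo and MCF-7 MDR were kept in 0.1 µg/mL doxorubicin; CEMVbl-100 was selected against vinblastine. GI50 given as mean ± SEM of three independent experiments. Resistance index is resistant-line GI50 over parental GI50.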

MCF7 [6] = test: Growth inhibition of human multidrug-resistant MCF7 cells after 72 hrs by MTT assay; conditions: MCF7, 72 h; in short: as §3
MCF7 [7] = test: Resistance index, Ratio of GI50 for human multidrug-resistant MCF7 cells to GI50 for human MCF7 cells; in short: as §3
CCRF-CEM [8] = test: Growth inhibition of human vinblastine-resistant CEM cells after 72 hrs by MTT assay; in short: as §3
[9] = read-out: Log LC50 (the source's name) (converted)

COc1ccc2c(c1)[nH]c(=O)c1c3ccccc3cn21
GI50 (HOP-92): 1000 nM | LC50 (HOP-92): 39.8 µM | TGI (HOP-92; read-out: pTGI (converted)): 15.8 µM | GI50 (NCI-H226): 45.7 nM | LC50 (50% net cell kill) (NCI-H226): > 100 µM | TGI (NCI-H226; read-out: pTGI (converted)): 525 nM | GI50 [1]: 83.2 nM | LC50 (50% net cell death) [1]: 7.76 µM | TGI ([1]; read-out: pTGI (converted)): 2570 nM | GI50 (NCI-H522): 60.3 nM | CC50 (NCI-H522; [9]): 10 µM | TGI (NCI-H522; read-out: pTGI (converted)): 2290 nM | GI50 (COLO 205): 40.7 nM | LC50 (COLO 205): 5.75 µM | TGI (COLO 205; read-out: pTGI (converted)): 1150 nM | GI50 (HT-29): 33.9 nM | LC50 (HT-29): > 100 µM | TGI (HT-29; read-out: pTGI (converted)): 1480 nM | GI50 (KM12): 33.1 nM | LC50 (50% net cell death) (KM12): 6.03 µM | TGI (KM12; read-out: pTGI (converted)): 1510 nM | GI50 (SW-620): 26.3 nM | CC50 (SW-620; [9]): 4.17 µM | TGI (SW-620; read-out: pTGI (converted)): 1410 nM | GI50 (SF-268): 74.1 nM | CC50 (SF-268; [9]): 87.1 µM | TGI (SF-268; read-out: pTGI (converted)): 2950 nM | GI50 (SF-295): 26.9 nM | CC50 (SF-295; [9]): 4.17 µM | TGI (SF-295; read-out: pTGI (converted)): 1050 nM | GI50 (SNB-19): 38.9 nM | CC50 (SNB-19; [9]): > 100 µM | TGI (SNB-19; read-out: pTGI (converted)): 4.07 µM | GI50 (SNB-75): 27.5 nM | LC50 (SNB-75): > 100 µM | TGI (SNB-75; read-out: pTGI (converted)): 83.2 nM | GI50 (LOX IMVI): 70.8 nM | LC50 (50% net cell kill) (LOX IMVI): 4.47 µM | TGI (LOX IMVI; read-out: pTGI (converted)): 1780 nM | GI50 (Malme-3M): 10 nM | CC50 (Malme-3M; [9]): 8.51 µM | TGI (Malme-3M; read-out: pTGI (converted)): 3.39 µM | GI50 (M14): 10 nM | CC50 (M14; [9]): 3.63 µM | TGI (M14; read-out: pTGI (converted)): 12.9 µM | GI50 (SK-MEL-2): 158 nM | LC50 (SK-MEL-2): 7.76 µM | TGI (SK-MEL-2; read-out: pTGI (converted)): 2510 nM | GI50 (SK-MEL-28): 52.5 nM | CC50 (SK-MEL-28; [9]): 6.61 µM | TGI (SK-MEL-28; read-out: pTGI (converted)): 2510 nM | GI50 (UACC-257): 5.13 µM | LC50 (UACC-257): 74.1 µM | TGI (UACC-257; read-out: pTGI (converted)): 30.9 µM | GI50 (UACC-62): 74.1 nM | LC50 (UACC-62): 4.37 µM | TGI (UACC-62; read-out: pTGI (converted)): 1910 nM | GI50 (IGROV-1): 74.1 nM | CC50 (IGROV-1; [9]): 8.51 µM | TGI (IGROV-1; read-out: pTGI (converted)): 2290 nM | GI50 (OVCAR-8): 57.5 nM | LC50 (50% net cell death) (OVCAR-8): > 100 µM | TGI (OVCAR-8; read-out: pTGI (converted)): 2340 nM | GI50 (A498): 22.4 nM | CC50 (A498; [9]): > 100 µM | TGI (A498; read-out: pTGI (converted)): 1350 nM | GI50 (CAKI-1): 35.5 nM | LC50 (CAKI-1): 5.13 µM | TGI (CAKI-1; read-out: pTGI (converted)): 2000 nM | GI50 (RXF 393): 20.4 nM | CC50 (RXF 393; [9]): > 100 µM | TGI (RXF 393; read-out: pTGI (converted)): 3.16 µM | Activity (NCI-H460): 0% | GI50 (CCRF-CEM [2]): 30.2 nM | LC50 (CCRF-CEM [2]): > 100 µM | TGI (CCRF-CEM [2]; read-out: pTGI (converted)): 1450 nM | GI50 (MOLT-4): 77.6 nM | LC50 (MOLT-4): 75.9 µM | TGI (MOLT-4; read-out: pTGI (converted)): 2140 nM | GI50 (A549): 67.6 nM | CC50 (A549; [9]): 6.03 µM | TGI (A549; read-out: pTGI (converted)): 1660 nM | GI50 (EKVX): 91.2 nM | LC50 (50% net cell kill) (EKVX): > 100 µM | TGI (EKVX; read-out: pTGI (converted)): 29.5 µM | GI50 (HOP-62): 30.9 nM | LC50 (50% net cell death) (HOP-62): 3.89 µM | TGI (HOP-62; read-out: pTGI (converted)): 1230 nM | GI50 (SN12C): 57.5 nM | LC50 (SN12C): > 100 µM | TGI (SN12C; read-out: pTGI (converted)): 2090 nM | GI50 (TK-10): 513 nM | CC50 (TK-10; [9]): 6.61 µM | TGI (TK-10; read-out: pTGI (converted)): 2450 nM | GI50 (PC-3): 37.1 nM | LC50 (50% net cell death) (PC-3): > 100 µM | TGI (PC-3; read-out: pTGI (converted)): 2570 nM | GI50 (MCF7 [3]): 28.2 nM | LC50 (50% net cell kill) (MCF7 [3]): 5.5 µM | TGI (MCF7 [3]; read-out: pTGI (converted)): 1450 nM | GI50 [4]: 56.2 nM | LC50 [4]: 3.09 µM | TGI ([4]; read-out: pTGI (converted)): 741 nM | GI50 (MDA-MB-435): 4.07 nM | LC50 (50% net cell death) (MDA-MB-435): > 100 µM | TGI (MDA-MB-435; read-out: pTGI (converted)): 20.9 nM | GI50 (MCF7 [5]): 170 nM | GI50 (MCF7 [6]): 150 nM | RatioGI50 (MCF7 [7]): 0.9 | GI50 (CCRF-CEM [8]): 20 nM
